Reference: ChEMBL document CHEMBL5331087, “Targeted AURKA degradation: Towards new therapeutic agents for neuroblastoma” (Eur J Med Chem, 2023)
Active and inactive are the calls of the source. No cut-off for these calls is given here.

How the values were obtained:
[1] = target: T1, Protein cereblon/Aurora kinase A (Homo sapiens) (UniProt O14965+Q96SW2); assay: PROTAC activity at AURKA/CRBN in human NGP cells assessed as AURKA degradation measured for 24 hrs by Western blot analysis; assay type: cell-based; settings: dose 10-1000 nM
[2] = target: T1, Protein cereblon/Aurora kinase A (Homo sapiens); assay: PROTAC activity at AURKA/CRBN in human NGP cells assessed as AURKA degradation at 10 to 1000 nM measured for 24 hrs in presence of MK-5108 by Western blot analysis; assay type: cell-based; settings: dose 10-1000 nM
[3] = target: T1, Protein cereblon/Aurora kinase A (Homo sapiens); assay: PROTAC activity at AURKA/CRBN in human NGP cells assessed as AURKA degradation at 10 to 1000 nM measured for 24 hrs in presence of thalidomide by Western blot analysis; assay type: cell-based; settings: dose 10-1000 nM
[4] = target: T1, Protein cereblon/Aurora kinase A (Homo sapiens); assay: PROTAC activity at AURKA/CRBN in human NGP cells assessed as reduction in AURKA level at 500 nM measured for 48 hrs by Western blot analysis; assay type: cell-based; set-up: scale not given: the % may be the effect or the level left
How it was run: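 NGP cells were treated with 500 nM compound and harvested at 0, 1, 3, 6, 24, 48 and 72 h. RIPA lysates (35 µg) were run on 10% SDS-PAGE and blotted to nitrocellulose. AURKA and MYCN were probed with vinculin as loading control and quantified by densitometry. Values are percent remaining relative to the DMSO control at each timepoint (n = 3).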

SK-N-AS [5] = assay: Antiproliferative activity against human SK-N-AS cells assessed as reduction in cell viability incubated for 48 hrs; assay type: functional, cell-based; settings: Homo sapiens, SK-N-AS, 48 h; read-out: IC50
How it was run: (§1)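 Cells were grown in RPMI 1640 with 10% FCS and 2 mM L-glutamine. Seeding was 4500 cells/well for NGP, IMR-32 and N206, and 2100 cells/well for SK-N-AS, with adherence overnight. Compound was dispensed over a concentration range in triplicate. Confluence was imaged live for 48 h and normalised to the DMSO control. Absolute IC50 came from a four-parameter variable-slope fit (n = 4).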

SK-N-AS [6] = assay: Antiproliferative activity against human SK-N-AS cells assessed as reduction in cell viability incubated for 48 hrs relative to control; assay type: functional
How it was run: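 Cells grown in RPMI 1640 with 10% fetal calf serum, 2 mM L-glutamine and penicillin/streptomycin at 37 °C, 5% CO2. Seeded at 4500 (IMR-32) or 2100 (SK-N-AS) cells/well in 384-well plates and left to adhere overnight. Concentration range dispensed in triplicate. Confluence tracked by IncuCyte live-cell imaging, and 48h values normalized to DMSO. Absolute IC50 taken from a four-parameter variable-slope fit (n = 4).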

[7] = Antiproliferative activity against human N206 cells assessed as reduction in cell viability incubated for 48 hrs; assay type: functional, cell-based; how it was run: as §1
[8] = Antiproliferative activity against human NGP cells assessed as reduction in cell viability incubated for 48 hrs relative to control; assay type: functional
NGP [9] = assay: Induction of apoptosis in human NGP cells assessed as increase in caspase3/7 level at 1000 nM incubated for 24 hrs; assay type: functional, cell-based
How it was run: (§2)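 NGP cells were seeded at 25,000 cells/well and allowed to adhere overnight. Compound was dispensed in triplicate with DMSO matched. At 24 h, cell-occupied area was imaged live, then a Caspase-Glo 3/7 assay was run using 50 µL reagent per well. Signal is expressed per cell-occupied area.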

NGP [10] = assay: Induction of apoptosis in human NGP cells assessed as increase in caspase3/7 level at 10 nM incubated for 24 hrs; assay type: functional, cell-based; how it was run: as §2
[11] = target: T1, Protein cereblon/Aurora kinase A (Homo sapiens); assay: PROTAC activity at AURKA/CRBN in human NGP cells assessed as AURKA degradation at 10 to 1000 nM measured for 24 hrs by immunoblotting analysis; assay type: cell-based; settings: dose 10-1000 nM
How it was run: (§3)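 NGP cells were seeded at about 2×10^6 per flask, adhered for 48 h, and were then treated for 24 h with DMSO matched. Lysis was in RIPA with protease/phosphatase inhibitors. AURKA was quantified by capillary Simple Western with peak areas normalised to vinculin. Fold change is relative to DMSO (mean ± SD, n = 3).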

[12] = target: T2, N-myc proto-oncogene protein (Homo sapiens) (UniProt P04198); assay: Induction of MYCN degradation in human NGP cells incubated for 24 hrs by immunoblotting analysis; assay type: cell-based; settings: dose 10-1000 nM
T2 sequence (whole entry): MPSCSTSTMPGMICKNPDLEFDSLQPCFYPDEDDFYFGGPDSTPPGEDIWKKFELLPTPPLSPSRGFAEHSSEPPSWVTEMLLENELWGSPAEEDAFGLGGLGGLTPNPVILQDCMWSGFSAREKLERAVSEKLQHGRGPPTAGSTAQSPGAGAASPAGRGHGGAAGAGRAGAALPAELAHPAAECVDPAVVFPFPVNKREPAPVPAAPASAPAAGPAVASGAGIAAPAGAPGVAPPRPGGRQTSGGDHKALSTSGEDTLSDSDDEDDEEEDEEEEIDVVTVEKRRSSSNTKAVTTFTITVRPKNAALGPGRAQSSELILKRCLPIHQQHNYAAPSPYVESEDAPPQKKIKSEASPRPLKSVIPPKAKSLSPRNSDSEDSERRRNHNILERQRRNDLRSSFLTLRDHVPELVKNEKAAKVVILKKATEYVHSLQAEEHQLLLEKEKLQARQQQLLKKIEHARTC

[13] = target: T1, Protein cereblon/Aurora kinase A (Homo sapiens); assay: PROTAC activity at AURKA/CRBN in human NGP cells assessed as increase in pCHK1 level at 10 to 1000 nM measured for 24 hrs by immunoblotting analysis; assay type: cell-based; settings: dose 10-1000 nM
[14] = target: T1, Protein cereblon/Aurora kinase A (Homo sapiens); assay: PROTAC activity at AURKA/CRBN in human NGP cells assessed as increase in H2AX phosphorylation at 10 to 1000 nM measured for 24 hrs by immunoblotting analysis; assay type: cell-based; settings: dose 10-1000 nM
[15] = Growth inhibition of patient derived NB059 Neuroblastoma organoid assessed as reduction in viability incubated for 48 hrs by CellTiter Glo 3D assay; assay type: functional, tissue-based, Homo sapiens; settings: in the assay text read “120 hrs” for “48 hrs”
How it was run: (§4)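 Patient-derived organoids were dissociated to single cells with Accutase and seeded in NB organoid medium at 5000 (000GKX), 20000 (NB059), 5000 (NB067) or 3000 (NB139) cells/well. Compound was added after 24 h over a concentration range in triplicate, with DMSO matched. Incubation was 120 h at 37 °C and 5% CO2. Viability was read by CellTiter-Glo 3D, and absolute IC50 derived (n = 1).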

[16] = Growth inhibition of patient derived 000GKX Neuroblastoma organoid assessed as reduction in viability […] by CellTiter Glo 3D assay; assay type: functional, tissue-based, Homo sapiens; how it was run: as §4
[17] = Growth inhibition of patient derived NB139 Neuroblastoma organoid assessed as reduction in viability […] by CellTiter Glo 3D assay; assay type: functional, tissue-based; settings: Homo sapiens; how it was run: as §4
[18] = Growth inhibition of patient derived NB139 Neuroblastoma organoid assessed as reduction in viability incubated for […] by CellTiter Glo 3D assay relative to control; assay type: functional; settings: Homo sapiens
[19] = Growth inhibition of patient derived NB067 Neuroblastoma organoid assessed as reduction in viability […] by CellTiter Glo 3D assay; assay type: functional, tissue-based; settings: Homo sapiens; how it was run: as §4
[20] = Growth inhibition of patient derived NB067 Neuroblastoma organoid assessed as reduction in viability incubated for […] by CellTiter Glo 3D assay relative to control; assay type: functional; settings: Homo sapiens
[21] = target: T1, Protein cereblon/Aurora kinase A (Homo sapiens); assay: PROTAC activity at AURKA/CRBN in human NGP cells assessed as AURKA degradation at 10 to 1000 nM measured for 24 hrs by Western blot analysis relative to control; assay type: cell-based; settings: dose 10-1000 nM; how it was run: as §3

T1 sequence (O14965 whole entry, looked up): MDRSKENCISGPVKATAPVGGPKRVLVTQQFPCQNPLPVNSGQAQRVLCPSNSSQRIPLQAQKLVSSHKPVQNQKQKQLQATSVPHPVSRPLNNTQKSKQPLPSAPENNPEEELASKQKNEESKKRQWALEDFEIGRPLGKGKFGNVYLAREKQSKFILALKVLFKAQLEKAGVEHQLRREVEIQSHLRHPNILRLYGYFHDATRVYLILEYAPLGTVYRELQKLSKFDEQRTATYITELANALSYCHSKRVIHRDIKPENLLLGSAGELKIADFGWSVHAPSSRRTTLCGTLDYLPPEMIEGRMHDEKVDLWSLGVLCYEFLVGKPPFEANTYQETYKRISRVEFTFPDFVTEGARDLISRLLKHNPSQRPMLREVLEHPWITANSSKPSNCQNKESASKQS
T1 sequence (Q96SW2 whole entry, looked up): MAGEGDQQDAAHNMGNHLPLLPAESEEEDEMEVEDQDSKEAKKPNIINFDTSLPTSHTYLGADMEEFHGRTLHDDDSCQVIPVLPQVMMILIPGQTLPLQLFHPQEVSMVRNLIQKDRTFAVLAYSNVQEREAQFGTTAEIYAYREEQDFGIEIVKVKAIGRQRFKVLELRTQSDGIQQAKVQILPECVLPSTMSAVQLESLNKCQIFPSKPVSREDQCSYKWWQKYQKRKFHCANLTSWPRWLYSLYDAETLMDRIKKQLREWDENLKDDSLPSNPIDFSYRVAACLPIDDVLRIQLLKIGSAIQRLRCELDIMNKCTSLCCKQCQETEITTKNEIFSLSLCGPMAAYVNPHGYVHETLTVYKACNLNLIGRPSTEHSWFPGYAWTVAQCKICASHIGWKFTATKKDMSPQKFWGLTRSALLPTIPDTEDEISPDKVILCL

Activity [1]: Active
Activity [2]: inactive
Activity [3]: inactive
Activity [4]: 100%
IC50 (SK-N-AS [5]): 6690 nM
Activity [11]: Active
Activity [12]: Dose-Dependent Effect
Activity [13]: Active
Activity [14]: Active
Emax [21]: 85%
Compound: O=C1CCC(N2C(=O)c3cccc(OCCOCCOCCOCCNC(=O)[C@]4(Cc5cccc(Nc6nccs6)n5)CC[C@@H](Oc5cccc(Cl)c5F)CC4)c3C2=O)C(=O)N1 (stereo partly specified)
Emax (SK-N-AS [6]): 45%
IC50 [7]: Not Active
Emax [8]: 27.8%
Activity (NGP [9]): Active
Activity (NGP [10]): Active
IC50 [15]: Not Active
IC50 [16]: Not Active
IC50 [17]: 131 nM
Emax [18]: 37.8%
IC50 [19]: 26.4 nM
Emax [20]: 15.5%
